Reference: ChEMBL document CHEMBL1275350, “First in class, potent, and orally bioavailable NADPH oxidase isoform 4 (Nox4) inhibitors for the treatment of idiopathic pulmonary fibrosis” (J Med Chem, 2010)

Assays:
[1] = biological target: Xanthine dehydrogenase/oxidase (Homo sapiens, UniProt P47989); assay: Inhibition of xanthine oxidase by in vitro enzymatic assay in presence of xanthine
Outline: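 Cell-free Amplex Red read-out: xanthine oxidase incubated in PBS with Amplex Red, HRP and cofactors; ROS production started by adding xanthine. Compound at rising concentrations from 1 nM to 100 μM, 20 min at 37 °C, then read on a plate reader. Background taken without enzyme or without agonist. Ki by Cheng-Prusoff, mean of at least three experiments run in triplicate.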

[2] = system: Plasma; assay: Unbound fraction in Sprague-Dawley rat 50% plasma protein; assay type: ADME, cell-free
[3] = Intrinsic clearance in Sprague-Dawley rat liver microsomes assessed per mg of protein at 0.5 uM; assay type: ADME, Microsome
Outline: (§1)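 Phase I stability assay in pooled liver microsomes (human: male and female; rat: male Sprague-Dawley). Microsomes at 0.5 mg/mL final in 0.1 M phosphate pH 7.4. Compound 0.5 μM final, 0.25% DMSO. Preincubated at 37 °C, reaction started with 1 mM NADPH. Sampled at 0, 5, 15, 30 and 45 min, with a 45 min minus-NADPH control. Methanol quench with internal standard, LC/MS-MS, intrinsic clearance calculated.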

[4] = Permeability across human Caco-2 cell membrane at 10 uM after 2 hrs; assay type: ADME, cell-based
Outline: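 Caco-2 monolayers grown 20 days in DMEM, used when TEER >800 Ω·cm2. Dosed at 10 μM final in HBSS pH 6.5 with 1% DMSO, apical-to-basolateral and basolateral-to-apical. Incubated 2 h at 37 °C, both compartments sampled, LC-MS/MS with five-point calibration. Papp = (dQ/dt)/(C0A).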

[5] = biological target: Cytochrome P450 2C19 (Homo sapiens, UniProt P33261); assay: Inhibition of human CYP2C19; assay type: ADME
Outline: (§2)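 Recombinant human CYP isoforms with isoform-specific probe substrates and NADPH. Compound at 0.1–25 μM, final DMSO 0.3%. Metabolites measured by mass spectrometry, except CYP1A2, which used a fluorescent metabolite. IC50 derived from the decrease in metabolite formation compared with vehicle control.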

[6] = Intrinsic clearance in human liver microsomes assessed as per mg of protein at 0.5 uM; assay type: ADME, Microsome; outline: as §1
[7] = biological target: Cytochrome P450 2C9 (Homo sapiens, UniProt P11712); assay: Inhibition of human CYP2C9; assay type: ADME; outline: as §2
[8] = Oral bioavailability in Sprague-Dawley rat at 10 mg/kg; assay type: ADME, organism-based; settings: in vivo
Outline: (§3)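 Parallel design in male rats, three per group. Group 1: 5 mg/kg iv in EDPW (10% EtOH, 10% DMA, 30% PG, 50% water). Group 2: 10 mg/kg oral in aqueous 0.5% CMC with 0.25% Tween 20. Carotid cannula blood drawn up to 24 h. Plasma measured by LC/MS/MS (LLOQ 1.00 ng/mL), noncompartmental analysis.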

[9] = Tmax in Sprague-Dawley rat at 10 mg/kg, po; assay type: ADME, organism-based; design: dose 10 mg/kg, route oral; settings: in vivo; outline: as §3
[10] = Half life in Sprague-Dawley rat at 5 mg/kg, iv; assay type: ADME, organism-based; design: dose 5 mg/kg, route intravenous; settings: in vivo
Outline: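 Parallel design with six male rats: three given 5 mg/kg iv in EDPW (10% EtOH, 10% DMA, 30% PG, 50% water), three given 10 mg/kg orally in aqueous 0.5% CMC with 0.25% Tween 20. Carotid cannula blood sampled up to 24 h. Plasma levels by LC/MS/MS (LLOQ 1.00 ng/mL). Noncompartmental analysis.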

[11] = Volume of distribution at steady state in Sprague-Dawley rat at 5 mg/kg, iv; assay type: ADME, organism-based; design: dose 5 mg/kg, route intravenous; settings: in vivo, read-out: Vdss; outline: as §3
[12] = system: Mus musculus; assay: Toxicity in mouse up to 1000 mg/kg, po over 2 weeks; assay type: organism-based; design: dose 1000 mg/kg, route oral; settings: in vivo, 336 h
Outline: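 Dose range finding in mice, given orally for 2 weeks at up to 1000 mg/kg.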

[13] = species: Rattus norvegicus; assay: Inhibition of rat AMPK at 10 uM
[14] = Inhibition of calcium channel at 10 uM
[15] = Inhibition of chloride channel at 10 uM
[16] = Inhibition of potassium channel at 10 uM
[17] = biological target: MAO-B (Homo sapiens, UniProt P27338); assay: Inhibition of MAO-B at 10 uM
[18] = biological target: MAP kinase p38 (Homo sapiens) (UniProt O15264+Q15759+Q16539+P53778); assay: Inhibition of human p38 MAP kinase at 10 uM; assay type: protein assay
[19] = biological target: Dual specificity mitogen-activated protein kinase kinase 1 (Homo sapiens) (UniProt Q02750); assay: Inhibition of human MEK1 at 10 uM
[20] = biological target: Protein kinase C alpha type (Homo sapiens) (UniProt P17252); assay: Inhibition of human PKCalpha at 10 uM
[21] = biological target: Protein kinase C beta type (Homo sapiens) (UniProt P05771); assay: Inhibition of human PKCbeta at 10 uM
[22] = biological target: Protein kinase C delta type (Homo sapiens) (UniProt Q05655); assay: Inhibition of human PKCdelta at 10 uM
[23] = biological target: Phosphatidylinositol 4,5-bisphosphate 3-kinase catalytic subunit alpha isoform (Homo sapiens) (UniProt P42336); assay: Inhibition of PI3Kalpha at 10; settings: concentration not given here
[24] = biological target: Phosphatidylinositol 4,5-bisphosphate 3-kinase catalytic subunit gamma isoform (Homo sapiens) (UniProt P48736); assay: Inhibition of PI3Kgamma at 10; settings: concentration not given here
[25] = biological target: Tyrosine-protein phosphatase non-receptor type 1 (Homo sapiens) (UniProt P18031); assay: Inhibition of human PTP1B at 10 uM
[26] = biological target: Cytochrome P450 1A2 (Homo sapiens, UniProt P05177); assay: Inhibition of human CYP1A2; assay type: ADME; outline: as §2
[27] = Genotoxicity in Salmonella Typhimurium at 100 uM by mini Ames test; assay type: toxicity; settings: salmonella enterica subsp. enterica serovar typhimurium
[28] = biological target: Nitric oxide synthase, endothelial (Homo sapiens) (UniProt P29474); assay: Inhibition of eNOS at 10 uM

Chain of Cytochrome P450 2C9 (P11712 whole entry): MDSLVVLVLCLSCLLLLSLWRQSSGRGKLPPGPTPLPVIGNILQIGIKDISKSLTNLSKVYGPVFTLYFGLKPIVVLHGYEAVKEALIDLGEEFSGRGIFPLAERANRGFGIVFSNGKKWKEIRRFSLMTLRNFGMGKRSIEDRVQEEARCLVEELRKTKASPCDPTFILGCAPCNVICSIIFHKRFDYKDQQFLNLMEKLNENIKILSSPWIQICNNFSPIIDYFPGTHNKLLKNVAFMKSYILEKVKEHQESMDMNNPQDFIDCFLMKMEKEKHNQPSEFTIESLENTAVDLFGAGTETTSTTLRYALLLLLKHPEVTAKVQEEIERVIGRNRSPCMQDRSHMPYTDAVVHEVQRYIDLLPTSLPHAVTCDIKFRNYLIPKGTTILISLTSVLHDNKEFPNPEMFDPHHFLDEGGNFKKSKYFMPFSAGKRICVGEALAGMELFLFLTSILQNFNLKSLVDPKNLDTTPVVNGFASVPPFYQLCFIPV
Chain of Protein kinase C beta type (Homo sapiens) (P05771 2-671 limits assumed): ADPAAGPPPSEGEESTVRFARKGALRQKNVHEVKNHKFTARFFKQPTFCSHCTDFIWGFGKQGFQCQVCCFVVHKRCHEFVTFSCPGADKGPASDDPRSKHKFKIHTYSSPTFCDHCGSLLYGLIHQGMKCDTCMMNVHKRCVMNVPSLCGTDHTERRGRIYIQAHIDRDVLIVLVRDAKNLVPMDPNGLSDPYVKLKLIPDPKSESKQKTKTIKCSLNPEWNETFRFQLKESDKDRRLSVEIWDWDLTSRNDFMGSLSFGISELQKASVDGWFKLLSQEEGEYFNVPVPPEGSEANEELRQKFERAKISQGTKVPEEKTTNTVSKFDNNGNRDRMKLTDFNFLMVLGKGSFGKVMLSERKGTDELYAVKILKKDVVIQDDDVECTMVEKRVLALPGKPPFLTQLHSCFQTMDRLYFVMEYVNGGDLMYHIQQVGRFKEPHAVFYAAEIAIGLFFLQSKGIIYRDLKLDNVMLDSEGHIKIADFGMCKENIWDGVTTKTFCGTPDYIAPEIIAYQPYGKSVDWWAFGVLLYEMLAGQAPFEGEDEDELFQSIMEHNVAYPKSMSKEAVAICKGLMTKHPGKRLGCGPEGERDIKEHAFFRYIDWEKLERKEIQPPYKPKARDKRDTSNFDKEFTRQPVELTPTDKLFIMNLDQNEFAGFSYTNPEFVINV
Chain of Phosphatidylinositol 4,5-bisphosphate 3-kinase catalytic subunit alpha isoform (Homo sapiens) (P42336 whole entry, canonical isoform): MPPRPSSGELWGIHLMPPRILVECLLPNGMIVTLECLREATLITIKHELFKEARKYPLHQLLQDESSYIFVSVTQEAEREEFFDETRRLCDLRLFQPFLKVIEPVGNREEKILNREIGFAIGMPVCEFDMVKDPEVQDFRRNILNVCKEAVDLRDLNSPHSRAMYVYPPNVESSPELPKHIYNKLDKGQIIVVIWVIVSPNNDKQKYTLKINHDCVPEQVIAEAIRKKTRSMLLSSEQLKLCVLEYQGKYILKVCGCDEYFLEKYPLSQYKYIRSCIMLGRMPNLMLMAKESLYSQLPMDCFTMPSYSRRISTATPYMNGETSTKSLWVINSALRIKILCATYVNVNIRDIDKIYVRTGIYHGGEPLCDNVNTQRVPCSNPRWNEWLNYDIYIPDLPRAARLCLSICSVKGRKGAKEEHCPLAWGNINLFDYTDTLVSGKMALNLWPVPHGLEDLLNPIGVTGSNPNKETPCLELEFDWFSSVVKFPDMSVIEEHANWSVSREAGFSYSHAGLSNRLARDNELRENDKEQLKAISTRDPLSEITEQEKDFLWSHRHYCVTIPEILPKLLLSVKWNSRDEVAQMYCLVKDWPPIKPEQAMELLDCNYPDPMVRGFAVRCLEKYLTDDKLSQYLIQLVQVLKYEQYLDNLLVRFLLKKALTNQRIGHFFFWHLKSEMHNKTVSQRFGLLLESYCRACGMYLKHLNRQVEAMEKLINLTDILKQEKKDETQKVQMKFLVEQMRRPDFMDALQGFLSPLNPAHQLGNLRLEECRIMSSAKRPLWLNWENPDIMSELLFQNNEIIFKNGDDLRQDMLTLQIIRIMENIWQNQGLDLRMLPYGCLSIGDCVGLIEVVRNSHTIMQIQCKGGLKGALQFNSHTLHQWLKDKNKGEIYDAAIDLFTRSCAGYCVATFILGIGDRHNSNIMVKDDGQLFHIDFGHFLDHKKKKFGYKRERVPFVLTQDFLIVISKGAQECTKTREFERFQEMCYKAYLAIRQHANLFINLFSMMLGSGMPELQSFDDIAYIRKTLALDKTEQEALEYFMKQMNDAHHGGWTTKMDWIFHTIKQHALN
Chain of Tyrosine-protein phosphatase non-receptor type 1 (Homo sapiens) (P18031 whole entry): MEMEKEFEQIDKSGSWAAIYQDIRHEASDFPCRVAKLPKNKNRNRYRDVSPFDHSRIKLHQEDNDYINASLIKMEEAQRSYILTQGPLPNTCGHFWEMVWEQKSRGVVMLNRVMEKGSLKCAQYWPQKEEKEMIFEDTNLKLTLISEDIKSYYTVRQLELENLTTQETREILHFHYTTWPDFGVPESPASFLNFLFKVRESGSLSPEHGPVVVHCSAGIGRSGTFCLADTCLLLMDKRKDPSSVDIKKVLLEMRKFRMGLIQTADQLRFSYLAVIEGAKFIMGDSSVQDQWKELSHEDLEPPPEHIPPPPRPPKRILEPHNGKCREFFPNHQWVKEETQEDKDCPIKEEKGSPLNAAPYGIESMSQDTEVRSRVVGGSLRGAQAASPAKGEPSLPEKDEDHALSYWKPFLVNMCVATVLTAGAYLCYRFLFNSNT
Chain of Cytochrome P450 1A2 (P05177 whole entry): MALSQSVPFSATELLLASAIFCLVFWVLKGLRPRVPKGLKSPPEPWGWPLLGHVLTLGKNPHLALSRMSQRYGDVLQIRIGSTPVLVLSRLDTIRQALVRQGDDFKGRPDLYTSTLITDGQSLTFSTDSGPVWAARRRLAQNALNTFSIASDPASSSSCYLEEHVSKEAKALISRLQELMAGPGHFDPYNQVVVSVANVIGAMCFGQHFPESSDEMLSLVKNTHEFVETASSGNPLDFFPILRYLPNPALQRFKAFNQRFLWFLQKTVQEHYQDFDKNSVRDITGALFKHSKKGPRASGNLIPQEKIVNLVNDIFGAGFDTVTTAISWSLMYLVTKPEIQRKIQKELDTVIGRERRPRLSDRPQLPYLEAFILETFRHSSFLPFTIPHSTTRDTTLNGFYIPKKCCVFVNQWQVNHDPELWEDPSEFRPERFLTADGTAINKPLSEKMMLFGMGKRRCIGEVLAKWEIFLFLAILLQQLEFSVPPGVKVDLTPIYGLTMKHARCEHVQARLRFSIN
Chain of Phosphatidylinositol 4,5-bisphosphate 3-kinase catalytic subunit gamma isoform (Homo sapiens) (P48736 whole entry, looked up, canonical isoform): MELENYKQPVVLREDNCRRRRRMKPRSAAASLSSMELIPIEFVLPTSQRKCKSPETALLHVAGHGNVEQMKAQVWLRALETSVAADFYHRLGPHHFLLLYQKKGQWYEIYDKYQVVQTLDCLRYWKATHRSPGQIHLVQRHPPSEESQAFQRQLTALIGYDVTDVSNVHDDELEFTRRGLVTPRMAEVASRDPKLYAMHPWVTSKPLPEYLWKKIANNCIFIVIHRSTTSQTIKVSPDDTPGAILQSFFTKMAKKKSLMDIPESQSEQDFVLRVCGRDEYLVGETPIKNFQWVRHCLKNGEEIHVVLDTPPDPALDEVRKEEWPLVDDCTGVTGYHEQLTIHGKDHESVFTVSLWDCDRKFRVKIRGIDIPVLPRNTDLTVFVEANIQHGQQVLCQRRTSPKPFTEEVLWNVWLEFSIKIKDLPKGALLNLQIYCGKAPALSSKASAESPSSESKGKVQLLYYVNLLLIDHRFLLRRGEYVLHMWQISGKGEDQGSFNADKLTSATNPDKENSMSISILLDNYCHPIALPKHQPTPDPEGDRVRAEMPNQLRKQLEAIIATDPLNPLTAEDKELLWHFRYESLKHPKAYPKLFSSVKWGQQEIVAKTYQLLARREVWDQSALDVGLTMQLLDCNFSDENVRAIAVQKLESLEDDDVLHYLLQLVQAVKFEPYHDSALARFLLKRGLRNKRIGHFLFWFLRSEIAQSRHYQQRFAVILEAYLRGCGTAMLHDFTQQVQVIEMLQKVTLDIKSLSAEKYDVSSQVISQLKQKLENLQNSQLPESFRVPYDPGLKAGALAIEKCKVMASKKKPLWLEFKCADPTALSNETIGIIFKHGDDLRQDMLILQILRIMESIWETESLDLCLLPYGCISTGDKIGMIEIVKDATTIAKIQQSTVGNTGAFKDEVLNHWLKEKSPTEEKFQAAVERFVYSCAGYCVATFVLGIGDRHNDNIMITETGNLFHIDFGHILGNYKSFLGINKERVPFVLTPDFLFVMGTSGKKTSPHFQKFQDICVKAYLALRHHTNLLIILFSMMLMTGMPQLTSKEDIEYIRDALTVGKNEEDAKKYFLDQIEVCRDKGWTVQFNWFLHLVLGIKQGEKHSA
Chain of Dual specificity mitogen-activated protein kinase kinase 1 (Homo sapiens) (Q02750 whole entry): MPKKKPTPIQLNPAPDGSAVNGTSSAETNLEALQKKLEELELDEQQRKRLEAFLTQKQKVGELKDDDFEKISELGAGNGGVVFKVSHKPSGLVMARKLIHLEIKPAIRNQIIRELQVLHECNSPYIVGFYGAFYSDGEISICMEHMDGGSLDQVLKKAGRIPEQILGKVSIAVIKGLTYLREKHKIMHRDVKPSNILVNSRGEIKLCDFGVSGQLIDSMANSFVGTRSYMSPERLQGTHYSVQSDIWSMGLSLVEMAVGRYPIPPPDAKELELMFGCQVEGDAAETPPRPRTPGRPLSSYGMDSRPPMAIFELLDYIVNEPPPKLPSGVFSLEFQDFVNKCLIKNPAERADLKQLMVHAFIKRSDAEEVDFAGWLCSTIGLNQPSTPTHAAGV

Ki [1]: > 30 µM | Fu [2]: 20.5% | microsomal CLint at 0.5 µM [3]: 70.2 µL/min/mg | Papp at 2 h, 10 µM [4]: 21.4 ×10⁻⁶ cm/s | IC50 [5]: > 25 µM | microsomal CLint at 0.5 µM [6]: 24.8 µL/min/mg | IC50 [7]: > 25 µM | bioavailability [8]: 54% | Tmax [9]: 1.5 h | half-life [10]: 3.63 h | Vd [11]: 1.08 L/kg | inhibition [13]: 0% | inhibition [14]: 0% | inhibition [15]: 0% | inhibition [16]: 0% | inhibition at 10 µM [17]: 0% | inhibition [18]: 10% | inhibition [19]: 0% | inhibition [20]: 0% | inhibition [21]: 0% | inhibition [22]: 0% | inhibition [23]: 0% | inhibition [24]: 0% | inhibition [25]: 0% | IC50 [26]: > 25 µM | inhibition [28]: 6%
SMILES: Cc1c2c(=O)n(-c3ccccc3Cl)[nH]c2cc(=O)n1Cc1ccccn1
Activity [12]: Non-toxic | Activity [27]: Non-toxic
